Activity and IC50 data for seven compounds are collected here from ChEMBL document CHEMBL1773032, “Pierreiones A-D, solid tumor selective pyranoisoflavones and other cytotoxic constituents from Antheroporum pierrei” (J Nat Prod, 2011).

Experiment [1] has as its system MC-38. The experiment is described as follows: Selective toxicity against mouse C38 cells assessed as differential zone units at 68 ug/mL by disk diffusion soft agar colony formation assay relative to mouse L1210 cells. The format is functional. The gist of the method:
(§1)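 Murine Colon 38 and leukemia L1210 cells tested in the disk diffusion soft agar colony formation assay. Differential cytotoxicity expressed as the difference in inhibition zone size between the two lines, in zone units (200 zone units = 6 mm).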

The test system of a further experiment is HCT-116. The experiment can be described thus: Cytotoxicity against human HCT116 cells measured per disk after 5 days by hemocytometer counting. Type of experiment: functional, cell-based. The gist of the method:
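HCT-116 cells seeded at 5 × 10^4 cells per T25 flask in RPMI-1640 with 15% FBS, 1% penicillin-streptomycin and 1% glutamine, 37 °C, 5% CO2. Drug added at several concentrations on day 3, then incubated 120 h (5 d). Cells trypsinized, washed and resuspended in HBSS, counted by hemocytometer. Counts normalized to untreated control to give IC50.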

In experiment [2] the test system is MC-38. The experiment is described as follows: Selective toxicity against mouse C38 cells assessed as differential zone units at 66 ug/mL by disk diffusion soft agar colony formation assay relative to mouse L1210 cells. The format is functional. The gist of the method:
as §1

Experiment [3] relates to MC-38. The experiment can be described thus: Selective toxicity against mouse C38 cells assessed as differential zone units at 1.9 ug/mL by disk diffusion soft agar colony formation assay relative to mouse L1210 cells. The format is functional. The method, boiled down:
as §1
On the technique in general: Agar diffusion results depend on both activity and mobility in agar.

For experiment [4], the system named is MC-38. The experiment is described as follows: Selective toxicity against mouse C38 cells assessed as differential zone units at 0.26 ug/mL by disk diffusion soft agar colony formation assay relative to mouse L1210 cells. Type of experiment: functional. The method, boiled down: as §1
Experiment [5] deals with MC-38. The experiment is described as follows: Selective toxicity against mouse C38 cells assessed as differential zone units at 0.23 ug/mL by disk diffusion soft agar colony formation assay relative to mouse L1210 cells. Type of experiment: functional. The gist of the method: (§2)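 Disk diffusion soft agar colony-formation assay with murine Colon 38 (colon adenocarcinoma) and L1210 (lymphocytic leukemia) cells. The zone of inhibited colony formation around each disk is measured in zone units, where 200 zone units = 6 mm. Selectivity is the solid tumor minus leukemia zone difference.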

Experiment [6] relates to MC-38. The experiment can be described thus: Selective toxicity against mouse C38 cells assessed as differential zone units at 0.24 ug/mL by disk diffusion soft agar colony formation assay relative to mouse L1210 cells. Type of experiment: functional. The method, boiled down: as §2

Turning to `COc1cc(-c2coc3cc4c(c(OC)c3c2=O)C=CC(C)(C)O4)ccc1OC[C@@H](O)C(C)(C)O` [PIERREIONE A], the Activity in the experiment on MC-38 [1] is reported as 300 Zone units. This compound also returned an IC50 with HCT-116 of 7.5 µg.
As for `COc1cc(-c2coc3cc4c(cc3c2=O)C=CC(C)(C)O4)ccc1OC[C@@H](O)C(C)(C)O` [PIERREIONE B], the Activity in the experiment on MC-38 [2] is 300 Zone units. The compound also came in with an IC50 in the experiment with HCT-116 of 18 µg.
In turn, `COc1cc(-c2coc3cc4c(c(OC)c3c2=O)C=CC(C)(C)O4)ccc1OCC=C(C)C` [PIERREIONE C] registered an IC50 with HCT-116 of over 46 µg.
With `COc1cc(-c2coc3cc4c(cc3c2=O)C=CC(C)(C)O4)ccc1OCC=C(C)C` [PIERREIONE D], the Activity with MC-38 [3] was 600 Zone units. The same compound showed an IC50 in the experiment on HCT-116 of 30 µg.
As to `C=C(C)[C@H]1Cc2c(ccc3c2O[C@@H]2COc4cc(OC)c(OC)cc4[C@]2(O)C3=O)O1` [ROTENOLONE], the Activity in the experiment with MC-38 [4] was 450 Zone units. Moreover, the IC50 in the experiment on HCT-116 was 0.055 µg.
On to `C=C(C)[C@H]1Cc2c(ccc3c2O[C@@H]2COc4cc(OC)c(OC)cc4[C@@H]2C3=O)O1` [ROTENONE], for which the Activity in the experiment on MC-38 [5] amounted to 500 Zone units. The same compound gave an IC50 with HCT-116 of 0.045 µg.
Consider `COc1cc2c(cc1OC)[C@]1(O)C(=O)c3ccc4c(c3O[C@@H]1CO2)C=CC(C)(C)O4` [TEPHROSIN], for which the Activity with MC-38 [6] came out at 550 Zone units. In the experiment with HCT-116, this compound yielded an IC50 of 0.04 µg.
